This note sets out measurements from ChEMBL document CHEMBL4732237, “Discovery of 4-alkoxy-2-aryl-6,7-dimethoxyquinolines as a new class of topoisomerase I inhibitors endowed with potent in vitro anticancer activity” (2021).

Common to all, as to type: functional
What all share (details): read-out: GI

One assay concerns HL-60(TB). Kind of assay: Growth inhibition of human HL-60(TB) cells at 10 uM incubated for 48 hrs by sulforhodamine B assay relative to control. In short, it runs like this: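 NCI-60 one-dose screen: same culture, 48 h drug exposure and SRB read-out. Reported as percent growth relative to no-drug control and to time-zero cell number; 0–100 means growth inhibition, below 0 means lethality.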
(The SRB assay estimates cell density from bound dye.)

The test system of a further assay is SF-268. Kind of assay: Growth inhibition of human SF-268 cells at 10 uM incubated for 48 hrs by sulforhodamine B assay relative to control. In short, it runs like this: (§1)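 NCI one-dose screen. Cells grown in RPMI 1640 with 5% FBS and 2 mM L-glutamine, plated and incubated 24 h at 37 °C, 5% CO2. DMSO-dissolved drug added, then 48 h further incubation. Adherent cells fixed with cold TCA, suspension cells fixed after settling. Stained with 0.4% SRB, absorbance read at 515 nm. Reported as percent growth relative to no-drug control and time-zero cell number.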

The test system of another assay is SF-295. Kind of assay: Growth inhibition of human SF-295 cells at 10 uM incubated for 48 hrs by sulforhodamine B assay relative to control. In short, it runs like this:
as §1

Another assay concerns SNB-75. Kind of assay: Growth inhibition of human SNB-75 cells at 10 uM incubated for 48 hrs by sulforhodamine B assay relative to control. In short, it runs like this:
as §1

The test system of a further assay is U-251. Kind of assay: Growth inhibition of human U-251 cells at 10 uM incubated for 48 hrs by sulforhodamine B assay relative to control. Summed up: (§2)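 NCI one-dose screen across a 59-line panel. Cells were grown in RPMI 1640 with 5% FBS and 2 mM L-glutamine, plated and pre-incubated 24 h, then exposed to drug for 48 h at 37 °C, 5% CO2. Adherent cells were fixed with cold TCA (10% final), stained with 0.4% SRB in 1% acetic acid and read at 515 nm. Result is percent growth relative to no-drug control and time-zero cell count.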

Another assay has as its system M14. Kind of assay: Growth inhibition of human M14 cells at 10 uM incubated for 48 hrs by sulforhodamine B assay relative to control. Summed up:
(§3)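 NCI-60 single-dose screen. Cells were grown in RPMI 1640 with 5% FBS and 2 mM L-glutamine and plated 24 h before drug addition. Compound was added at one concentration in DMSO-derived medium and incubated for 48 h at 37 °C in 5% CO2. Read-out was SRB protein stain at 515 nm. Result is percent growth versus the no-drug control and the time-zero cell count; values below 0 indicate lethality.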

The next assay concerns MDA-MB-435. Kind of assay: Growth inhibition of human MDA-MB-435 cells at 10 uM incubated for 48 hrs by sulforhodamine B assay relative to control. In short, it runs like this: as §3
The test system of a further assay is OVCAR-5. Kind of assay: Growth inhibition of human OVCAR-5 cells at 10 uM incubated for 48 hrs by sulforhodamine B assay relative to control. Summed up: as §1
In a further assay the test system is SK-OV-3. Kind of assay: Growth inhibition of human SK-OV-3 cells at 10 uM incubated for 48 hrs by sulforhodamine B assay relative to control. In short, it runs like this: as §1
Another assay relates to UO-31. Kind of assay: Growth inhibition of human UO-31 cells at 10 uM incubated for 48 hrs by sulforhodamine B assay relative to control. Summed up: as §2
Another assay has as its system MCF7. Kind of assay: Growth inhibition of human MCF7 cells at 10 uM incubated for 48 hrs by sulforhodamine B assay relative to control. Summed up:
as §3

The test system of the next assay is MDA-MB-231. Kind of assay: Growth inhibition of human MDA-MB-231 cells at 10 uM incubated for 48 hrs by sulforhodamine B assay relative to control. In short, it runs like this: as §3

For the compound `COc1cc2nc(-c3ccc(C(F)(F)F)cc3)cc(OCCN3CCCC3)c2cc1OC`, the inhibition of growth at 10 µM in the assay on HL-60(TB), in the assay on SF-268, with SF-295, with SNB-75, in the assay with U-251 and with M14 was 13% each time. Further, the inhibition of growth at 10 µM in the assay on MDA-MB-435, with OVCAR-5, in the assay with SK-OV-3, with UO-31, in the assay with MCF7 and in the assay with MDA-MB-231 was 13% in each case.
On to `COc1cc2nc(-c3ccco3)cc(OCCCN3CCC(O)CC3)c2cc1OC`, for which the inhibition of growth at 10 µM with HL-60(TB), with SF-268, in the assay on SF-295, in the assay with SNB-75, in the assay on U-251 and in the assay with M14 was 46% in each case. Besides, the inhibition of growth at 10 µM in the assay on MDA-MB-435, in the assay with OVCAR-5, with SK-OV-3, in the assay on UO-31, in the assay on MCF7 and in the assay with MDA-MB-231 was 46% each time.
`COc1cc2nc(-c3ccc(Cl)cc3)cc(OCCN3CCC(O)CC3)c2cc1OC`: the inhibition of growth at 10 µM in the assay on HL-60(TB), in the assay with SF-268, with SF-295, in the assay on SNB-75, with U-251 and in the assay on M14 was 3% throughout. Moreover, the inhibition of growth at 10 µM with MDA-MB-435, in the assay on OVCAR-5, in the assay with SK-OV-3, in the assay on UO-31, in the assay with MCF7 and with MDA-MB-231 was 3% each time.
Consider `COc1cc2nc(-c3cccs3)cc(OCCCN3CCC(O)CC3)c2cc1OC`, for which the inhibition of growth at 10 µM in the assay with HL-60(TB), in the assay on SF-268, in the assay with SF-295, with SNB-75, with U-251 and in the assay on M14 was 20% in each case. The inhibition of growth at 10 µM in the assay on MDA-MB-435, in the assay with OVCAR-5, in the assay with SK-OV-3, in the assay on UO-31, in the assay with MCF7 and in the assay with MDA-MB-231 was 20% throughout.
As for `COc1cc2nc(-c3ccc(C(F)(F)F)cc3)cc(OCCN3CCOCC3)c2cc1OC`, the inhibition of growth at 10 µM in the assay on HL-60(TB), with SF-268, with SF-295, in the assay with SNB-75, in the assay on U-251 and in the assay with M14 was 13% in each case. Further, the inhibition of growth at 10 µM in the assay with MDA-MB-435, in the assay on OVCAR-5, in the assay with SK-OV-3, in the assay with UO-31, in the assay with MCF7 and in the assay on MDA-MB-231 was 13% in each case.
With `COc1cc2nc(-c3ccc(Cl)cc3)cc(OCCN3CCOCC3)c2cc1OC`, the inhibition of growth at 10 µM with HL-60(TB), in the assay with SF-268, in the assay on SF-295, in the assay with SNB-75, in the assay with U-251 and in the assay on M14 was 3% throughout. Besides, the inhibition of growth at 10 µM in the assay on MDA-MB-435, with OVCAR-5, in the assay with SK-OV-3, in the assay on UO-31, in the assay on MCF7 and in the assay on MDA-MB-231 was 3% throughout.
For `COc1cc2nc(-c3ccsc3)cc(OCCCN3CCC(O)CC3)c2cc1OC`, the inhibition of growth at 10 µM with HL-60(TB), with SF-268, with SF-295, with SNB-75, in the assay on U-251 and with M14 was 32% in each case. Further, the inhibition of growth at 10 µM with MDA-MB-435, in the assay with OVCAR-5, in the assay with SK-OV-3, in the assay on UO-31, with MCF7 and in the assay with MDA-MB-231 was 32% in each case.
On to `COc1cc2nc(-c3ccc(C(F)(F)F)cc3)cc(OCCN3CCC(O)CC3)c2cc1OC`, for which the inhibition of growth at 10 µM with HL-60(TB), with SF-268, in the assay on SF-295, in the assay with SNB-75, with U-251 and in the assay with M14 was 13% each time. In addition, the inhibition of growth at 10 µM in the assay on MDA-MB-435, in the assay on OVCAR-5, in the assay on SK-OV-3, with UO-31, in the assay on MCF7 and in the assay with MDA-MB-231 was 13% in each case.
`COc1cc2nc(-c3ccc(C(F)(F)F)cc3)cc(OCCN3CCCCC3)c2cc1OC`: the inhibition of growth at 10 µM with HL-60(TB), with SF-268, in the assay with SF-295, with SNB-75, in the assay with U-251 and in the assay on M14 was 13% throughout. Besides, the inhibition of growth at 10 µM with MDA-MB-435, in the assay on OVCAR-5, in the assay on SK-OV-3, in the assay with UO-31, in the assay on MCF7 and in the assay on MDA-MB-231 was 13% in each case.
On to `COc1cc2nc(-c3ccc(Cl)cc3)cc(OCCN3CCCCC3)c2cc1OC`, for which the inhibition of growth at 10 µM in the assay on HL-60(TB), in the assay with SF-268, in the assay with SF-295, in the assay with SNB-75, with U-251 and in the assay with M14 was 3% each time. The inhibition of growth at 10 µM in the assay on MDA-MB-435, in the assay on OVCAR-5, in the assay with SK-OV-3, with UO-31, with MCF7 and with MDA-MB-231 was 3% in each case.
`COc1cc2nc(-c3ccc(Cl)cc3)cc(OCCN3CCCC3)c2cc1OC`: the inhibition of growth at 10 µM in the assay on HL-60(TB), with SF-268, with SF-295, with SNB-75, in the assay with U-251 and in the assay with M14 was 3% throughout. Further, the inhibition of growth at 10 µM in the assay with MDA-MB-435, in the assay on OVCAR-5, with SK-OV-3, with UO-31, with MCF7 and in the assay with MDA-MB-231 was 3% throughout.
